Measured values from ChEMBL document CHEMBL1152661, “Synthesis of tetraglucosyl- and tetrapolyamine-tetrabenzoporphyrin conjugates for an application in PDT” (Bioorg Med Chem, 2009).
≈ marks a conversion by molar mass, not a printed value. Blank lines part the entries; values can stand above or below the compound they belong to.

Tests used:
[1] = Induction of singlet oxygen production assessed as appearance of ergosterol acetate epidioxide at 10 uM after 10 mW/cm'2 irradiation for 30 mins by TLC; assay type: physicochemical; details: 0.5 h
HaCaT = experiment: Photocytotoxicity against human HaCaT cells preincubated for 24 hrs in dark followed by illumination at 5.5 x 10^-2 mW/cm'2 light measured after 24 hrs post illumination by MTT assay; assay type: functional, cell-based
MCF7 = experiment: Photocytotoxicity against human MCF7 cells preincubated for 24 hrs in dark followed by illumination at 5.5 x 10^-2 mW/cm'2 light measured after 24 hrs post illumination by MTT assay; assay type: functional, cell-based
[2] = Photostability assessed as residual absorbance at 2.5 mW/cm'2 irradiation for 15 mins by photobleaching test; assay type: physicochemical; details: read-out: Stability
Method in brief: (§1)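 Solutions were irradiated with white light at fluence 2.5 mW/cm2. Absorbance was measured at the Soret band maximum and reported as % residual absorbance versus irradiation time.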

[3] = Photostability assessed as residual absorbance at 2.5 mW/cm'2 irradiation for 30 mins by photobleaching test; assay type: physicochemical; details: read-out: Stability; method in brief: as §1
[4] = Photostability assessed as residual absorbance at 2.5 mW/cm'2 irradiation for 45 mins by photobleaching test; assay type: physicochemical; details: read-out: Stability; method in brief: as §1
[5] = Photostability assessed as residual absorbance at 2.5 mW/cm'2 irradiation for 60 mins by photobleaching test; assay type: physicochemical; details: read-out: Stability; method in brief: as §1
[6] = Octanol-water partition coefficient, log P at 300 uM by absorption spectroscopy; assay type: physicochemical
Method in brief: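 1-Octanol/water partitioning at 25 °C using equal volumes of water and 1-octanol. Dye solution at 300 µM was vortexed and centrifuged. Aliquots of each phase were diluted separately into MeOH, and dye concentration was read by absorption spectroscopy. log P = log([dye]octanol/[dye]water).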

[7] = Homo sapiens, HaCaT, read-out: IC50
[8] = Homo sapiens, MCF7, read-out: IC50

Compound: CC(=O)OC[C@H]1O[C@H](OCC(=O)NCOCCOCCNC(=O)c2ccc(-c3c4nc(c(-c5ccc(C(=O)NCCOCCOCNC(=O)CO[C@H]6O[C@H](COC(C)=O)[C@@H](OC(C)=O)[C@H](OC(C)=O)[C@H]6O)cc5)c5[nH]c(c(-c6ccc(C(=O)NCCOCCOCNC(=O)CO[C@H]7O[C@H](COC(C)=O)[C@@H](OC(C)=O)[C@H](OC(C)=O)[C@H]7O)cc6)c6nc(c(-c7ccc(C(=O)NCCOCCOCNC(=O)CO[C@H]8O[C@H](COC(C)=O)[C@@H](OC(C)=O)[C@H](OC(C)=O)[C@H]8O)cc7)c7[nH]c3c3ccccc73)-c3ccccc3-6)c3ccccc53)-c3ccccc3-4)cc2)[C@H](O)[C@@H](OC(C)=O)[C@@H]1OC(C)=O
Activity [1]: Active

Compound: PORFIMER SODIUM
Activity [1]: Active
IC50 (HaCaT; hacat): 0.0787 µg/mL
IC50 (MCF7; mcf7): 1.224 µg/mL

Compound: O=C1OC2(c3ccccc31)c1cc(Br)c(O)c(Br)c1Oc1c2cc(Br)c(O)c1Br [EOSIN]
Activity [1]: Active

Compound: NCCCNCCCCN(CCCN)CCCCNC(=O)c1ccc(-c2c3nc(c(-c4ccc(C(=O)NCCCCN(CCCN)CCCCNCCCN)cc4)c4[nH]c(c(-c5ccc(C(=O)NCCCCN(CCCN)CCCCNCCCN)cc5)c5nc(c(-c6ccc(C(=O)NCCCCN(CCCN)CCCCNCCCN)cc6)c6[nH]c2c2ccccc62)-c2ccccc2-5)c2ccccc42)-c2ccccc2-3)cc1
remaining at 0.25 h [2]: 100%
remaining at 0.5 h [3]: 100%
remaining at 0.75 h [4]: 99%
remaining at 1 h [5]: 97%
Activity [1]: Active
logP at 300 µM [6]: -0.47
IC50 (HaCaT; hacat): Not Active
IC50 (MCF7; mcf7): Not Active

Compound: NCCOCCOCCNC(=O)c1ccc(-c2c3nc(c(-c4ccc(C(=O)NCCOCCOCCN)cc4)c4[nH]c(c(-c5ccc(C(=O)NCCOCCOCCN)cc5)c5nc(c(-c6ccc(C(=O)NCCOCCOCCN)cc6)c6[nH]c2c2ccccc62)-c2ccccc2-5)c2ccccc42)-c2ccccc2-3)cc1
Activity [1]: Active

Compound: CC(C)(C)OC(=O)NCCOCCOCCNC(=O)c1ccc(-c2c3nc(c(-c4ccc(C(=O)NCCOCCOCCNC(=O)OC(C)(C)C)cc4)c4[nH]c(c(-c5ccc(C(=O)NCCOCCOCCNC(=O)OC(C)(C)C)cc5)c5nc(c(-c6ccc(C(=O)NCCOCCOCCNC(=O)OC(C)(C)C)cc6)c6[nH]c2c2ccccc62)-c2ccccc2-5)c2ccccc42)-c2ccccc2-3)cc1
Activity [1]: Active

Compound: O=C([O-])c1c(Cl)c(Cl)c(Cl)c(Cl)c1-c1c2cc(I)c(=O)c(I)c-2oc2c(I)c([O-])c(I)cc12.[K+].[K+]
Activity [1]: Active

Compound: c1ccc(-c2c3nc(c(-c4ccccc4)c4[nH]c(c(-c5ccccc5)c5nc(c(-c6ccccc6)c6[nH]c2c2ccccc62)-c2ccccc2-5)c2ccccc42)-c2ccccc2-3)cc1 [Ar4TBP]
IC50 (HaCaT; hacat): Not Active
IC50 (MCF7; mcf7): Not Active

Further lines, with some results ahead:

Activity [1]: Active
Compound: CC(C)(C)OC(=O)NCCCCN(CCCCNC(=O)c1ccc(-c2c3nc(c(-c4ccc(C(=O)NCCCCN(CCCCNC(=O)OC(C)(C)C)CCCNC(=O)OC(C)(C)C)cc4)c4[nH]c(c(-c5ccc(C(=O)NCCCCN(CCCCNC(=O)OC(C)(C)C)CCCNC(=O)OC(C)(C)C)cc5)c5nc(c(-c6ccc(C(=O)NCCCCN(CCCCNC(=O)OC(C)(C)C)CCCNC(=O)OC(C)(C)C)cc6)c6[nH]c2c2ccccc62)-c2ccccc2-5)c2ccccc42)-c2ccccc2-3)cc1)CCCNC(=O)OC(C)(C)C

Activity [1]: Active
Compound: CC(C)(C)OC(=O)NCCCN(CCCCNC(=O)c1ccc(-c2c3nc(c(-c4ccc(C(=O)NCCCCN(CCCCN(CCCNC(=O)OC(C)(C)C)C(=O)OC(C)(C)C)CCCNC(=O)OC(C)(C)C)cc4)c4[nH]c(c(-c5ccc(C(=O)NCCCCN(CCCCN(CCCNC(=O)OC(C)(C)C)C(=O)OC(C)(C)C)CCCNC(=O)OC(C)(C)C)cc5)c5nc(c(-c6ccc(C(=O)NCCCCN(CCCCN(CCCNC(=O)OC(C)(C)C)C(=O)OC(C)(C)C)CCCNC(=O)OC(C)(C)C)cc6)c6[nH]c2c2ccccc62)-c2ccccc2-5)c2ccccc42)-c2ccccc2-3)cc1)CCCCN(CCCNC(=O)OC(C)(C)C)C(=O)OC(C)(C)C

remaining at 0.25 h [2]: 100%
remaining at 0.5 h [3]: 99%
remaining at 0.75 h [4]: 97%
remaining at 1 h [5]: 96%
Activity [1]: Active
logP at 300 µM [6]: -0.21
Compound: NCCCCN(CCCN)CCCCNC(=O)c1ccc(-c2c3nc(c(-c4ccc(C(=O)NCCCCN(CCCN)CCCCN)cc4)c4[nH]c(c(-c5ccc(C(=O)NCCCCN(CCCN)CCCCN)cc5)c5nc(c(-c6ccc(C(=O)NCCCCN(CCCN)CCCCN)cc6)c6[nH]c2c2ccccc62)-c2ccccc2-5)c2ccccc42)-c2ccccc2-3)cc1
IC50 (HaCaT; [7]): 3.42 µg/mL (≈ 1.92 µM)
IC50 (MCF7; [8]): 7.28 µg/mL (≈ 4.08 µM)

remaining at 0.25 h [2]: 100%
remaining at 0.5 h [3]: 99%
remaining at 0.75 h [4]: 98%
remaining at 1 h [5]: 95%
Activity [1]: Active
logP at 300 µM [6]: 0.18
Compound: OC[C@H]1O[C@@H](Oc2ccc(-c3c4nc(c(-c5ccc(O[C@@H]6O[C@H](CO)[C@@H](O)[C@H](O)[C@H]6O)cc5)c5[nH]c(c(-c6ccc(O[C@@H]7O[C@H](CO)[C@@H](O)[C@H](O)[C@H]7O)cc6)c6nc(c(-c7ccc(O[C@@H]8O[C@H](CO)[C@@H](O)[C@H](O)[C@H]8O)cc7)c7[nH]c3c3ccccc73)-c3ccccc3-6)c3ccccc53)-c3ccccc3-4)cc2)[C@H](O)[C@@H](O)[C@@H]1O
IC50 (HaCaT; [7]): 0.971 µg/mL (≈ 0.636 µM)
IC50 (MCF7; [8]): 8.41 µg/mL (≈ 5.51 µM)
